Reference: PubChem BioAssay
The source made the active and inactive calls.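 The calls were made as follows, unless noted: active = NADPH fluorescence slope more negative than the mean of all samples by about 3 SD, 99.7% confidence; inactive = the rest.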

Assays:
[1] = inhibitors of TNFa-induced NFkB p65 translocation, primary screen, imaging, HUVEC, MLSMR starter and 10KST1 sets (AID 438;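 active = inhibition above 20% together with a positive visual image hit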;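 also: compound added about 3h40 before a 20 min TNFalpha stimulation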;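 as to inhibition: signal is the nuclear over cytoplasmic p65 intensity ratio per well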); conditions: HUVEC TNFa-induced p65 nuclear translocation; cell count: measured here: nuclei count (cytotoxicity indicator), at 2.08 µM; inhibition: at 2 µM, stronger effect = higher value, 0% TNFa-plus-vehicle, 100% no-TNFa wells
[2] = inhibitors of E-selectin induction by TNFa, primary screen, imaging, HUVEC, immunofluorescence, MLSMR starter and 10KST1 sets (AID 487;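 active = visually confirmed hit in the image check and inhibition above 20%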;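 as to inhibition: signal is fraction of cell area covered by stained E-selectin grains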;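 as to nuclei count: 100% = median nuclei count of all wells on the same plate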); conditions: HUVEC TNFalpha-induced E-selectin immunofluorescence imaging, at 2 µM; inhibition: stronger effect = higher value; nuclei count: measured here: cell number, toxicity
[3] = DUSP6 inhibitors restoring Erk phosphorylation by chemical complementation, primary imaging in DUSP6-transfected HeLa (AID 609;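 active = compounds giving at least 50% inhibition in the cell-based MKP-3 phosphatase rescue imaging test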;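 as to inhibition: phospho-Erk level distribution per well compared with pooled transfected vehicle control wells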); conditions: HeLa MKP-3 transfected, phospho-Erk imaging KS statistic, at 10 µM, cells stimulated with TPA for 15 min
[4] = target: Dual specificity protein phosphatase 6 (Homo sapiens) (UniProt Q16828); assay: as above; conditions: HeLa MKP-3 transfected, phospho-Erk imaging KS statistic; at 10 µM; stronger effect = higher value; cells stimulated with TPA for 15 min
Sequence of Dual specificity protein phosphatase 6 (Homo sapiens) (Q16828 whole entry, looked up): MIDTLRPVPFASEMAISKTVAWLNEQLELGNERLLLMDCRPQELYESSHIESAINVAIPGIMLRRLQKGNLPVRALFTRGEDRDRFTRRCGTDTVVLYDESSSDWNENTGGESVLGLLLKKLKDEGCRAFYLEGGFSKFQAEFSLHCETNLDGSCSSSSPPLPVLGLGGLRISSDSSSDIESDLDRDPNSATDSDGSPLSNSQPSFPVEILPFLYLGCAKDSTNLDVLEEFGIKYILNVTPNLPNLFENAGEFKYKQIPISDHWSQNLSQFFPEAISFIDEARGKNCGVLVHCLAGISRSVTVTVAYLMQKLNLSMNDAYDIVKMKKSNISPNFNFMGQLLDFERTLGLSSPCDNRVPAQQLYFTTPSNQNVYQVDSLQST

[5] = target: Voltage-gated potassium channel subunit beta-2 (Rattus norvegicus) (UniProt P62483); assay: KvBeta enzyme negative modulators, primary screen, biochemical, NADPH fluorescence (AID 622;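 active = fluorescence slope higher than the sample average by over 3 SD, cut at about -0.22 in these data, passing the limit was not always enough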;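 also: slope of raw intensity against log time taken from 70 to 1610 s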); conditions: recombinant KvBeta, 4-cyanobenzaldehyde reduction, at 10 µM, stronger effect = higher value
Sequence of Voltage-gated potassium channel subunit beta-2 (Rattus norvegicus) (P62483 whole entry, looked up): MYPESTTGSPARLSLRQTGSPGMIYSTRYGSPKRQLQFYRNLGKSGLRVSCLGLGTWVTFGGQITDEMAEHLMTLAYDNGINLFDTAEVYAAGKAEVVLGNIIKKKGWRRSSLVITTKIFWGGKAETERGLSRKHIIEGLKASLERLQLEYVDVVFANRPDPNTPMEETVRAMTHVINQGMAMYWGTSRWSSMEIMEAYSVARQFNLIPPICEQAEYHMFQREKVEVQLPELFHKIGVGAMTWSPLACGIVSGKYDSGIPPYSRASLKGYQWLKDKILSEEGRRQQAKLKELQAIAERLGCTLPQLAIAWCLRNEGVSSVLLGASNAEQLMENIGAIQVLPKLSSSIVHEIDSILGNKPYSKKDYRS

[6] = target: Voltage-gated potassium channel subunit beta-2 (Rattus norvegicus) (UniProt P62483); assay: KvBeta positive modulators, primary screen, biochemical, NADPH fluorescence (AID 623); conditions: Recombinant KvBeta, NADPH fluorescence decrease slope, 10 min; at 10 µM; stronger effect = lower value;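 also: fluorescence intensity change per second fitted from 20 to 320 s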
[7] = target: Muscarinic acetylcholine receptor M4 (Homo sapiens) (UniProt P08173); assay: compounds altering M4/GIRK thallium flux, either direction, primary screen, M4 allosteric agonist project, cell-based, HEK293 M4/GIRK, BTC-AM (AID 625;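 active = fluorescence slope after compound addition differing from the mean of all tested samples at 99.7% confidence, mostly higher but some lower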;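 also: thallium influx through GIRK channels coupled to M4 in HEK293 cells with BTC-AM dye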); conditions: at 10 µM, actives lie on both sides
Sequence of Muscarinic acetylcholine receptor M4 (Homo sapiens) (P08173 whole entry, looked up): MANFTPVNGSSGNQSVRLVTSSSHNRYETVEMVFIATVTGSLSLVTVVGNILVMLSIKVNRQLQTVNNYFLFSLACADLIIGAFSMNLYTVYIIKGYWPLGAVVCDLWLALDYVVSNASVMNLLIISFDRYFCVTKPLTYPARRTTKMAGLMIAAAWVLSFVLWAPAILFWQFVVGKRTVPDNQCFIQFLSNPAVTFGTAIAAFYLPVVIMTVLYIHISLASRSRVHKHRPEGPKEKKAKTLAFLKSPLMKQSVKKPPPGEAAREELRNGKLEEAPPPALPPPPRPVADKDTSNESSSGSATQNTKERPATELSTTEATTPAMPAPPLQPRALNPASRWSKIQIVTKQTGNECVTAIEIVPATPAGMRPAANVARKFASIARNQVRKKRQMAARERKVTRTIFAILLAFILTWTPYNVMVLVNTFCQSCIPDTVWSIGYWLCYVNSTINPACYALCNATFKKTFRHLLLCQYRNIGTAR
How it was run: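 Material – HEK293 cells with M4 receptor and GIRK channels · Buffer or medium – pH 7.3 thallium assay buffer · Doses – one dose, 10 µM final · Timing – cells overnight at 37 °C, BTC-AM loading 1 h, reads 2 min total · Measured by – kinetic fluorescence with BTC-AM dye · Controls – carbachol and DMSO controls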

[8] = inhibitors of larval lipid processing in zebrafish, primary screen, whole organism, PED6 fluorescence, gall bladder and intestine (AID 686;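 active = a full or partial loss of lipid-probe fluorescence in the fish gall bladder, intestine or both, judged by eye; inactive = no fluorescence loss, or compound toxic to the fish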;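 also: larvae 5 to 7 days old with five fish per well; signal comes from phospholipase A2 cleavage of quenched PED6 carried via bile; overnight exposure to compound and PED6 before scoring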); conditions: Zebrafish larvae PED6 lipid processing, fluorescence scoring; screened at 20 µM (by protocol)
How it was run: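 system = live zebrafish larvae aged 5-7 days, whole organism | probe or stimulus = ingested quenched lipid PED6 at 100 nM | doses = 20 µM single dose | timing = overnight exposure | detection = fluorescence microscopy with visual scoring of gall bladder and intestine | read-out = visual per-well fluorescence inhibition score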

[9] = inhibitors of Chlamydomonas gravitaxis, primary screen, whole organism, Chlamydomonas reinhardtii, WT vs cilia-less mutant, absorbance, 96-well (AID 463189;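 active = inhibition at or above 50% relative to wild type and mutant plate controls; inactive = inhibition below 50%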;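 also: 0% = wild type cc124 cells in DMSO and 100% = ciliumless bld1 mutant cells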); conditions: OD600 absorbance, 2 days, at 10 µM, stronger effect = higher value
[10] = measured here: cell density z-score
[11] = measured here: nuclear c-Myc green intensity z-score
[12] = measured here: nuclear pErk red intensity z-score, stronger effect = higher value

Compound | cell count [1] | inhibition [1] | inhibition [2] | nuclei count [2] | z-score [3, 10] | z-score [3, 11] | z-score [3, 12] | inhibition [4] | fluorescence slope [5] | NADPH fluorescence slope [6] | fluorescence slope [7] | outcome [8] | inhibition [9]
C=CCNc1nc(N2CCOCC2)c(C#N)c2c1CN(C)CC2 | 600 | -5.7% (inactive) | -83.6% (inactive) | 138% | 0.63 | -0.71 | 0.0349 | 9.07% (inactive) | -0.417 (inactive) | -9.1e-05 (inactive) | 0.00406 (inactive) | inactive | 1.91% (inactive)
Cc1cccc(N2CC(=O)N(c3cccc(C)c3)CC2=O)c1 | 691 | -1.4% (inactive) | -33.5% (inactive) | 201% | -0.963 | 0.808 | -0.574 | 3.97% (inactive) | -0.477 (inactive) | -5.4e-05 (inactive) | 0.00702 (inactive) | inactive | -8.04% (inactive)
Cc1ccc(C(=O)NCC(C)(C)O)cc1 | 554 | -5.3% (inactive) | -1.3% (inactive) | 87.7% | -0.652 | -0.297 | -0.959 | -3.95% (inactive) | -0.473 (inactive) | -8.2e-05 (inactive) | 0.00553 (inactive) | inactive | -5.2% (inactive)
CCSc1nnc(NC(=O)NC(CC)(C(F)(F)F)C(F)(F)F)s1 | 704 | 0.5% (inactive) | -56.3% (inactive) | 140% | -0.466 | -0.955 | -0.238 | 9.07% (inactive) | -0.431 (inactive) | -5e-05 (inactive) | 0.00857 (inactive) | inactive | 22.7% (inactive)
C[n+]1cccc(CNC(=O)/C=N/O)c1 | 621 | -2.4% (inactive) | -126% (inactive) | 158% | -2.05 | 3.02 | 0.751 | 6.04% (inactive) | -0.47 (inactive) | -3e-05 (inactive) | 0.00464 (inactive) | inactive | -6.73% (inactive)
CC(C)(C)C1=Nn2c(nnc2C2CCCCC2)SC1 | 802 | -5.9% (inactive) | -150% (inactive) | 189% | 0.781 | 1.46 | 0.611 | 2.46% (inactive) | -0.452 (inactive) | -7.5e-05 (inactive) | 0.00451 (inactive) | inactive | 3.81% (inactive)
CCOc1ccccc1C(=O)NCCCCCC(=O)O | 421 | -9.4% (inactive) | -419% (inactive) | 193% | 0.279 | -0.756 | 0.2 | 1.42% (inactive) | -0.472 (inactive) | -9.6e-05 (inactive) | 0.00537 (inactive) | inactive | 0.493% (inactive)
O=C(C1CCCCC1)N1CCCn2c1nc1ccccc12 | 466 | -4.2% (inactive) | 40.4% (inactive) | 93.7% | 0.0435 | 0.0435 | -0.166 | -0.233% (inactive) | -0.481 (inactive) | -3.7e-05 (inactive) | 0.00633 (inactive) | inactive | -20.3% (inactive)
CCC(=O)NC1(C(F)(F)F)C(=O)Nc2c1c(=O)[nH]c(=O)n2Cc1ccco1 (stereo not drawn) | 652 | -2.8% (inactive) | -96.3% (inactive) | 167% | -1.08 | 0.161 | 0.694 | 1.04% (inactive) | -0.497 (inactive) | -8.6e-05 (inactive) | 0.00505 (inactive) | inactive | 9.21% (inactive)
Cn1ncc(N=Cc2c(O)ccc3ccccc23)c1C(=O)N1CCOCC1 | 713 | -2.5% (inactive) | -43.6% (inactive) | 175% | 0.977 | 0.19 | 0.26 | 3.97% (inactive) | -0.482 (inactive) | -9.8e-05 (inactive) | 0.00513 (inactive) | inactive | 11.5% (inactive)
O=C(NCc1ccco1)c1ccc(=O)[nH]n1 | 578 | 3.8% (inactive) | -71.8% (inactive) | 91.1% | 0.426 | -0.894 | -1.39 | 28.1% (inactive) | -0.539 (inactive) | -4.2e-05 (inactive) | 0.00665 (inactive) | inactive | 29.4% (inactive)
O=C(Nc1ccccn1)c1ccc(=O)[nH]n1 | 634 | 4.2% (inactive) | -92.2% (inactive) | 134% | 0.857 | -1.57 | -0.248 | 6.51% (inactive) | -0.475 (inactive) | -0.0002 (inactive) | 0.00627 (inactive) | inactive | 20.6% (inactive)
COc1cc(C2Nc3cccc4cccc(c34)N2)cc(OC)c1OC(C)=O | 498 | -3.5% (inactive) | -2.1% (inactive) | 85.3% | 0.65 | -1.19 | 0.407 | -2.59% (inactive) | -0.474 (inactive) | 7.8e-06 (inactive) | 0.00327 (inactive) | inactive | 17.1% (inactive)
COC(=O)C(NC(=O)c1ccccc1)(Nc1nc(C)cs1)C(F)(F)F (stereo not drawn) | 687 | -8.5% (inactive) | -24.1% (inactive) | 152% | -0.446 | -1.08 | 0.594 | 10.9% (inactive) | -0.481 (inactive) | -3.9e-05 (inactive) | 0.00439 (inactive) | inactive | 11.6% (inactive)
CC(=O)C1=C(O)C(=O)N(c2ccc(S(N)(=O)=O)cc2)C1c1ccccc1F (stereo not drawn) | 382 | -5.4% (inactive) | 14.5% (inactive) | 138% | -0.839 | -1.6 | 0.715 | 11.9% (inactive) | -0.476 (inactive) | -0.000111 (inactive) | 0.00408 (inactive) | inactive | -4.73% (inactive)
CCOC(=O)CSc1nc(N)c(C(=O)Nc2ccc(N(C)C)cc2)s1 | 703 | -7% (inactive) | -123% (inactive) | 188% | -1.17 | 1.84 | -1.52 | 1.98% (inactive) | -0.46 (inactive) | -6.8e-05 (inactive) | 0.00383 (inactive) | active; weak signal in gallbladder and intestine | -7.12% (inactive)
CC1(C)CC(=O)C(C=NCCN2CCN(CCc3ccccc3)CC2)=C(O)C1 | 367 | -0.8% (inactive) | -22.3% (inactive) | 94.1% | -1.16 | 0.888 | -1.15 | -2.69% (inactive) | -0.506 (inactive) | 1.2e-05 (inactive) | 0.00481 (inactive) | inactive | -9.36% (inactive)
Cc1cccc(NC(=O)c2cc(N3CCOCC3)nc3ccccc23)c1 | 620 | -13.1% (inactive) | -446% (inactive) | 148% | -1.06 | 1.5 | 2.96 | -11.5% (inactive) | -0.438 (inactive) | -7.5e-05 (inactive) | 0.00519 (inactive) | inactive | -4.1% (inactive)
C=C(C)CSc1nnc2n(C)c(=O)c3c4c(sc3n12)CCC4 | 334 | 8.5% (inactive) | -1.8% (inactive) | 118% | 1.02 | -0.186 | -0.897 | 15.4% (inactive) | -0.438 (inactive) | -0.000119 (inactive) | 0.00483 (inactive) | inactive | 41.8% (inactive)
CC(=O)c1ccc(C#CC(C)(C)O)s1 | 496 | -2.5% (inactive) | -51.1% (inactive) | 126% | -0.749 | 0.398 | 0.00406 | -3.97% (inactive) | -0.386 (inactive) | -7.4e-05 (inactive) | 0.00521 (inactive) | inactive | -7.15% (inactive)
CCCn1nnc(NC(=O)c2cc(Br)cc(Br)c2OC)n1 | 391 | -1.7% (inactive) | -24.1% (inactive) | 127% | 0.877 | 0.738 | 0.427 | 20.2% (inactive) | -0.463 (inactive) | -0.000102 (inactive) | 0.00469 (inactive) | inactive | 8.4% (inactive)
CCO/C(C)=N/n1c2nc3ccccc3nc2c2c(=O)n(Cc3ccccc3Cl)c(C)nc21 | 649 | -3.5% (inactive) | -201% (inactive) | 159% | -0.0584 | -0.543 | -0.0329 | 9.37% (inactive) | -0.455 (inactive) | -3.5e-05 (inactive) | 0.00359 (inactive) | inactive | 12.7% (inactive)
COCCNc1nc2c(c(=O)n(C)c(=O)n2C)n1Cc1cccc(C(F)(F)F)c1 | 698 | 3% (inactive) | -94.2% (inactive) | 95.8% | 0.711 | -1.37 | -0.346 | 7.93% (inactive) | -0.559 (inactive) | -8e-05 (inactive) | 0.00743 (inactive) | inactive | 36.2% (inactive)
CCOCCn1c(SCc2c(F)cccc2Cl)nc2c1c(=O)[nH]c(=O)n2C | 620 | 3.9% (inactive) | -40.4% (inactive) | 114% | -0.473 | 0.0694 | 0.197 | -9.53% (inactive) | -0.472 (inactive) | -4.5e-05 (inactive) | 0.00638 (inactive) | inactive | -4.7% (inactive)
C(=N\n1cnnc1)/c1cccc(Oc2ccccc2)c1 | 569 | -5.8% (inactive) | -140% (inactive) | 111% | -0.768 | 1.37 | 1.58 | -6.06% (inactive) | -0.515 (inactive) | -5.4e-05 (inactive) | 0.00705 (inactive) | inactive | 78.1% (active)
CCOc1ccc(NC(=O)CSC2=C(C#N)C(c3ccc4c(c3)OCO4)CC(=O)N2)cc1 (stereo not drawn) | 639 | 0.6% (inactive) | 75.3% (inactive) | 140% | 0.00899 | -0.0485 | -0.833 | -6.06% (inactive) | -0.47 (inactive) | -5.2e-05 (inactive) | 0.00582 (inactive) | inactive | 14.4% (inactive)
